Assay outcomes from PubChem BioAssay.
NPY Y1 blocker = NPY-Y1 receptor antagonists, primary screen, cell-based; HEK293-CNG Y1 cells, membrane potential fluorescence; NPY at EC95, then isoproterenol; inhibition, % at 3.6 µM; AID 1040, 2008; hit rate 1% among 200,000; Neuropeptide Y receptor type 1 (Homo sapiens), P25929;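 active = inhibition above the campaign mean inhibition of all tested compounds plus 3 SD, cut at about 20% in these data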;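 also: 0% = DMSO wells given NPY plus isoproterenol and 100% = isoproterenol alone without NPY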
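Benchmarks – high control isoproterenol alone, low control NPY with isoproterenol · Material – HEK293 Y1/CNG channel cell line · Times – dye 3 h, compound 60 min room temperature, stimulation 45 min · Probe or stimulus – NPY (25 nM), isoproterenol (1 µM), Ro 20-1724 (25 µM) · Evaluation – % inhibition of NPY effect · Signal – fluorescence, membrane potential probe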
NPY-Y2 PAM-ag = NPY-Y2 potentiators or agonists, primary screen, cell-based; Neuropeptide Y receptor type 2 (Homo sapiens), P49146; cells expressing NPY-Y2, potentiator/agonist read-out; activation, % at 3.6 µM; hit rate 0.45% among 220,000; AID 1359, 2008; in the data active = activation above about 27%;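 also: cells stimulated with NPY near EC25 plus isoproterenol at EC100; 0% = vehicle plus submaximal agonist and 100% = vehicle plus saturating agonist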
Target sequence (P49146 whole entry, looked up): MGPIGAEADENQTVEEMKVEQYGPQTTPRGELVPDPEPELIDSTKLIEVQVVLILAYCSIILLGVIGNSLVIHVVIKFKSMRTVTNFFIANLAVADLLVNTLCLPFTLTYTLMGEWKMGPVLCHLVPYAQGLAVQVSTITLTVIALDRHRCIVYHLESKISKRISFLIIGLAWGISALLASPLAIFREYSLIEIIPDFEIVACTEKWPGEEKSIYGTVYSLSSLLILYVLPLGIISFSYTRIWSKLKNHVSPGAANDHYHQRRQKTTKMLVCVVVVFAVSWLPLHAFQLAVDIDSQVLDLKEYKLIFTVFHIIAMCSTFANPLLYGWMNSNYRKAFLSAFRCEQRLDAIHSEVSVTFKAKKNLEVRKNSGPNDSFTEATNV
NPY-Y1 PAM-ag = NPY-Y1 receptor potentiators or agonists, primary screen, cell-based; hit rate 0.37% among 220,000; NPY-Y1 expressing cells, potentiator/agonist activation; activation, % at 3.6 µM; Neuropeptide Y receptor type 1 (Homo sapiens), P25929; in the data active = activation above about 33%, passing the limit was not always enough;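 also: cells stimulated with NPY at EC10 then isoproterenol at EC100; 0% = low agonist plus stimulus and 100% = saturating agonist plus stimulus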
NPY Y2 blocker = NPY-Y2 receptor antagonists, primary screen, cell-based; Neuropeptide Y receptor type 2 (Homo sapiens), P49146; NPY-Y2 expressing cells, antagonist mode; inhibition, % at 2.7 µM; hit rate 0.99% among 140,000; AID 793, 2007; in the data active = inhibition above about 17%;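 also: 0% = vehicle with agonist challenge and 100% = reference antagonist with challenge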
Starred values were filed as active, the others as inactive; . = not tested or not shown. Only some compounds are listed: those with a hit (about 1.9% of all), similar ones and a draw of the others.

SMILES | NPY Y1 blocker | NPY-Y2 PAM-ag | NPY-Y1 PAM-ag | NPY Y2 blocker
S=c1nc(-c2ccccc2)n(Cc2ccco2)c2c1CCCC2 | 29* | 3 | -13 | 16
Cc1cccc(NC(=S)NCc2ccco2)c1C | 9 | -15 | 1 | 1
Cc1ccc(Nc2nc(-c3ccc(O)c(O)c3)cs2)nc1 | -12 | 51* | 44* | .
Cc1ccccc1C(C(=O)NC1CCCC1)N(C(=O)CNC(=O)c1ccco1)c1cccnc1 (stereo not given) | 8 | -3 | 12 | .
O=C(NC1CCCCC1)C(c1ccccc1)N(Cc1ccco1)C(=O)Cn1cnc2ccccc21 (stereo not given) | 78* | -97 | -130 | 55*
OCC1(CC2CCCCO2)CCN(Cc2cccc(O)c2)CC1 (stereo not given) | 1 | -18 | 0 | .
CC(=O)Nc1ccc(S(=O)(=O)NCC(=O)OCC(=O)N2CCN(c3ccccc3)CC2)cc1 | 1 | -6 | -5 | 1
COC(=O)CSc1nc2ccc(NC(=O)CSc3nnnn3Cc3ccccc3)cc2s1 | -11 | 105* | 109* | -2
CC(C)NCC(O)COc1ccc2c(c1)CCC2 (stereo not given) | -12 | 96* | 105* | 3
CNc1nc(OCC(F)(F)F)nc(N2CCOCC2)n1 | -1 | 14 | -16 | -1
CCCCn1c(=N)n(CC(O)COc2cccc(C)c2)c2ccccc21 (stereo not given) | 31* | -22 | -26 | 54*
Cc1cc(Oc2ccc(N)cn2)cc(C)c1Cl | . | -1 | 16 | .
COc1ccc(CCC(=O)Nc2cccc(S(=O)(=O)N(C)C)c2)cc1OC | -1 | 11 | -3 | 1
O=C(NCCC1CC1(Cl)Cl)Nc1ccccc1 (stereo not given) | . | -13 | 7 | .
O=C(Nc1nccs1)c1ccc(S(=O)(=O)NCC2CCCCC2)cc1 | -16 | 29 | 42* | 4
CC(=O)NNC(=O)CCC(=O)Nc1ccccc1 | -1 | 0 | -1 | 3
CC(C)NC(=O)C1CCN(C(=O)c2cc3sccc3n2Cc2ccc(F)cc2)CC1 | -7 | 17 | 29 | 0
CCOc1ccccc1CN1CCN(Cc2csc(C(C)=O)c2)CC1CCO (stereo not given) | 3 | -3 | -8 | .
CC[n+]1c(/C=C(\C)SC)sc2ccccc21 | -4 | -1 | 10 | 2
COc1ccc(C2c3c(-c4cc(Cl)c(C)cc4O)n[nH]c3C(=O)N2Cc2cccnc2)cc1OC (stereo not given) | 45* | -19 | -9 | 55*
O=C1NC(c2ccccc2OC(F)F)Oc2ccccc21 (stereo not given) | -6 | 56* | 46* | .
COC(=O)c1c(NC(=O)c2cccnc2Cl)sc(C(=O)N(C)C)c1C | -1 | -13 | -9 | 0
COC(=O)c1ccsc1NC(=O)CN1CCN(Cc2ccc3c(c2)OCO3)CC1 | 8 | -17 | -3 | 8
CNS(=O)(=O)c1ccc(OC)c(-c2nnc3c4ccccc4c(C)nn23)c1 | 6 | -21 | -6 | 4
O=C(C(Sc1ccccc1)c1ccccc1)N1CCN(c2ccccc2F)CC1 (stereo not given) | 36* | -10 | -10 | 20*
SMILES | NPY Y1 blocker | NPY-Y2 PAM-ag | NPY-Y1 PAM-ag | NPY Y2 blocker
Cc1cc(-c2[nH]nc3c2C(c2ccc(Cl)cc2)C(C#N)=C(N)O3)c(C)s1 (stereo not given) | 59* | -7 | -15 | 69*
CCCCn1c(NCc2ccc3c(c2)OCO3)nc2ccccc21 | 20* | -1 | -19 | 15
CCOC(=O)C1CCCN(Cc2ccccc2OCC)C1 (stereo not given) | 0 | -10 | -1 | 4
COc1ccc(NC(=O)Cc2nc3ccccc3[nH]2)cc1 | 13 | -23 | -49 | 22*
CCOc1ccc(/C=C/[N+](=O)[O-])c2ccccc12 | 32* | -11 | -15 | 27*
COc1ccc(-c2c3c(=O)n(C)c(=O)n(C)c3cn2-c2cc(OC)ccc2OC)cc1 | 21* | -25 | -22 | 13
Cc1ccc(/C(=N/Nc2nc3ccccc3s2)C2=C(O)c3ccccc3C2=O)cc1 | 20* | -9 | -3 | .
C#CCOc1ccccc1C(N)=O | . | 0 | 26 | .
CCCCOc1ccc(C(=O)N/N=C/c2ccc(OCCN3CCCCC3)c(OC)c2)cc1 | 17 | -14 | -36 | 11
N#CC(C#N)=c1ccc2c(c1)NC1(CCCCC1)N=2 | -13 | 44* | 41* | -10
CN(C)c1nccc(N(Cc2ccccc2)Cc2ccccc2)c1C#N | 66* | -37 | -93 | 22*
COC(=O)c1c(NC(=O)CSc2nc3nc(C)cc(C)n3n2)sc(C)c1C | -4 | 18 | -19 | -1
CC(C)Cc1nnc(NC(=O)Cc2ccc([N+](=O)[O-])cc2)s1 | 0 | 3 | 3 | -1
CCOC(=O)c1c(NC(=O)CSc2nnc(C)s2)sc2c1CCCCC2 | 39* | -16 | -22 | 20*
Cc1ccc(-c2c(C(=O)NCc3ccccc3)oc(=O)c3ccccc23)cc1 | 6 | 3 | 10 | 10
CCCN(CCC)CCCNC(=S)Nc1ccc2nc(N3CCCC3)cc(C)c2c1 | 22* | -11 | -25 | .
CCSc1nnc(NC(=O)Cc2cc(OC)c(OC)c(OC)c2)s1 | 3 | -4 | -20 | .
O=C(CN1c2ccccc2Sc2ccccc21)NNC(=O)Nc1ccc(Cl)cc1 | . | 57* | 61* | .
NNC(=O)c1cccc(S(=O)(=O)Nc2cccc(C(F)(F)F)c2)c1 | . | 2 | 20 | .
N#CCc1cc2ccc3cccc4ccc(c1)c2c34 | . | 6 | 0 | .
CCN(CC)S(=O)(=O)c1cccc(-c2nnc(SCCOc3ccc(Cl)cc3)o2)c1 | 32* | -2 | -57 | 29*
COc1ccc(Cc2nc(C(=O)Nc3ccc(Cl)cc3)cs2)cc1 | 24* | -29 | -32 | 19*
CCOC(=O)C(C)Sc1ncc(OC)c(Sc2ccc(Cl)cc2)n1 (stereo not given) | 8 | -22 | -11 | 17
CCOC(=O)c1c(C)[nH]c(C(=O)C(C)Sc2ccc(Cl)cc2)c1C (stereo not given) | 84* | -26 | -32 | 34*
CCOC(=O)c1cc(-c2ccc(OC)cc2F)nc2c1c(C)nn2CCC#N | 26* | 0 | 14 | 20*
SMILES | NPY Y1 blocker | NPY-Y2 PAM-ag | NPY-Y1 PAM-ag | NPY Y2 blocker
CC(C)c1[nH]nc2c1C(c1cccc(OC(=O)N3CCOCC3)c1)C(C#N)=C(N)O2 (stereo not given) | 131* | 0 | -31 | 20*
CC(C)(C)NCC(O)CON=C1c2ccccc2-c2ccccc21 (stereo not given) | -5 | 100* | 104* | .
O=C(O)CCc1ccc(-c2ccc(F)cc2)n1Cc1ccco1 | -10 | 71* | 80* | 0
O=[N+]([O-])c1cccc(-c2nc(-c3cccs3)c(-c3cccs3)[nH]2)c1 | -7 | 25 | 32 | -4
CCOC(=O)C(C)Sc1nc(-c2ccco2)cc(C(F)(F)F)c1C#N (stereo not given) | 34* | 20 | -11 | 20*
Cc1c(N(C)C)nc2ccccc2c1N | 5 | 3 | 4 | 3
CCOC(=O)c1sc(N(Cc2ccccc2)C(=O)CSc2ncn[nH]2)nc1C | 3 | -16 | -11 | 4
COc1cccc(-n2sc3c(c2=S)-c2cc(OC)ccc2NC3(C)C)c1 | -5 | 39* | 49* | -3
N=C(N)c1ccc(OCCCCCOc2ccc(C(=N)N)cc2)cc1 | -5 | 5 | -5 | 0
CC(=O)c1cccc(NC(=O)NNC(=O)CCC(=O)Nc2ccc(C)c(C)c2)c1 | 1 | 16 | 18 | .
O=C(Nc1cccc(Cl)c1)OCc1cnc(Cl)s1 | -2 | -6 | -3 | 8
CN(C)c1nc(SCCOC(=O)Nc2ccccc2)nc(N(C)C)n1 | 9 | -2 | -51 | 4
